One block for each molecule: values may come before it.
Key:
Type in all cases: functional, cell-based
A-427 = assay: Antiproliferative activity against human A-427 cells after 10 days; settings: A-427, 240 h
In short: (§1)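 Tested as part of a 240-line cancer cell panel (Eurofins Oncopanel); all lines were mycoplasma-negative and STR-verified. Cells were exposed to a compound concentration series in 2D culture for 10 days. The highest concentration was 10 μM or 25 μM, depending on the inhibitor. Antiproliferative IC50 was derived from the mean of three biological replicates.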

[1] = Antiproliferative activity against human C4-1 cells after 10 days; settings: C4-1, 240 h; in short: as §1
SJRH30 = assay: Antiproliferative activity against human SJRH30 cells after 10 days; settings: SJRH30, 240 h
ES-2 = assay: Antiproliferative activity against human ES2 cells after 10 days; settings: ES-2, 240 h
In short: (§2)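 10-day 2D proliferation screen of a broad cancer cell panel (about 240 lines, Eurofins Oncopanel). All lines were mycoplasma negative and STR verified. Compounds were dosed up to a top concentration of 10 μM or 25 μM, depending on the inhibitor. Anti-proliferative IC50 values are the average of three biological replicates.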

NCI-H661 = assay: Antiproliferative activity against human NCI-H661 cells after 10 days; settings: NCI-H661, 240 h
In short: (§3)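 Broad cancer cell line panel (Eurofins Oncopanel, about 240 lines; mycoplasma negative, STR verified) grown in 2D culture and exposed to compound in a 10-day proliferation assay. The top concentration was 10 μM for the SMYD2 inhibitor series and 25 μM for the SMYD3 inhibitor. The proliferative IC50 is taken from concentration-response data, each value the mean of three biological replicates.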

SK-N-FI = assay: Antiproliferative activity against human SK-N-FI cells after 10 days; settings: 240 h
639-V = assay: Antiproliferative activity against human 639-V cells after 10 days; settings: 240 h; in short: as §1
YAPC = assay: Antiproliferative activity against human YAPC cells after 10 days; settings: 240 h
MOLT-16 = assay: Antiproliferative activity against human MOLT-16 cells after 10 days; settings: MOLT-16, 240 h; in short: as §3
CAL-27 = assay: Antiproliferative activity against human CAL-27 cells after 10 days; settings: CAL-27, 240 h; in short: as §1
DMS-114 = assay: Antiproliferative activity against human DMS-114 cells after 10 days; settings: DMS-114, 240 h; in short: as §2
[2] = Antiproliferative activity against human BM-1604 cells after 10 days; settings: BM-1604, 240 h; in short: as §1
MV4-11 = assay: Antiproliferative activity against human MV4-11 cells after 10 days; settings: MV4-11, 240 h; in short: as §3
[3] = Antiproliferative activity against human TE 381.T cells after 10 days; settings: 240 h
PC-3 = assay: Antiproliferative activity against human PC-3 cells after 10 days; settings: PC-3, 240 h; in short: as §3
Daudi = assay: Antiproliferative activity against human Daudi cells after 10 days; settings: 240 h; in short: as §2
COLO 320DM = assay: Antiproliferative activity against human COLO 320DM cells after 10 days; settings: 240 h; in short: as §1
BXPC-3 = assay: Antiproliferative activity against human BXPC-3 cells after 10 days; settings: BXPC-3, 240 h; in short: as §1
Capan-2 = assay: Antiproliferative activity against human Capan2 cells after 10 days; settings: Capan-2, 240 h; in short: as §2
L-428 = assay: Antiproliferative activity against human L-428 cells after 10 days; settings: L-428, 240 h; in short: as §3
T98G = assay: Antiproliferative activity against human T98G cells after 10 days; settings: 240 h
SW1783 = assay: Antiproliferative activity against human SW1783 cells after 10 days; settings: SW1783, 240 h
[4] = Antiproliferative activity against human HUH-6-clone5 cells after 10 days; settings: HUH-6-clone5, 240 h; in short: as §2
SW480 = assay: Antiproliferative activity against human SW480 cells after 10 days; settings: SW480, 240 h
ACHN = assay: Antiproliferative activity against human ACHN cells after 10 days; settings: 240 h; in short: as §1
LS174T = assay: Antiproliferative activity against human LS174T cells after 10 days; settings: 240 h; in short: as §3
COR-L105 = assay: Antiproliferative activity against human COR-L105 cells after 10 days; settings: COR-L105, 240 h; in short: as §2
CAL-62 = assay: Antiproliferative activity against human CAL-62 cells after 10 days; settings: CAL-62, 240 h; in short: as §1
G-402 = assay: Antiproliferative activity against human G-402 cells after 10 days; settings: G-402, 240 h; in short: as §2
[5] = Antiproliferative activity against human HLF cells after 10 days; settings: 240 h; in short: as §2
COR-L23 = assay: Antiproliferative activity against human COR-L23 cells after 10 days; settings: COR-L23, 240 h; in short: as §2
C32 = assay: Antiproliferative activity against human C32 cells after 10 days; settings: C32, 240 h
C-4-II = assay: Antiproliferative activity against human C-4-II cells after 10 days; settings: 240 h
H4 = assay: Antiproliferative activity against human H4 cells after 10 days; settings: H4, 240 h
COLO-829 = assay: Antiproliferative activity against human COLO-829 cells after 10 days; settings: COLO-829, 240 h
MX1 = assay: Antiproliferative activity against human MX1 cells after 10 days; settings: MX1, 240 h
Detroit 562 = assay: Antiproliferative activity against human Detroit 562 cells after 10 days; settings: Detroit 562, 240 h
CCRF-CEM = assay: Antiproliferative activity against human CCRF-CEM cells after 10 days; settings: 240 h
SK-N-AS = assay: Antiproliferative activity against human SK-N-AS cells after 10 days; settings: 240 h
DBTRG-05MG = assay: Antiproliferative activity against human DBTRG-05MG cells after 10 days; settings: 240 h
MDA-MB-468 = assay: Antiproliferative activity against human MDA-MB-468 cells after 10 days; settings: MDA-MB-468, 240 h
SK-MEL-28 = assay: Antiproliferative activity against human SK-MEL-28 cells after 10 days; settings: SK-MEL-28, 240 h
NCI-H460 = assay: Antiproliferative activity against human NCI-H460 cells after 10 days; settings: NCI-H460, 240 h
SR = assay: Antiproliferative activity against human SR cells after 10 days; settings: 240 h
HLE = assay: Antiproliferative activity against human HLE cells after 10 days; settings: 240 h

IC50 (NCI-H661): 3.39 µM
IC50 (SK-N-FI): 6.03 µM
IC50 (MOLT-16): 1.11 µM
IC50 (MV4-11): 1.01 µM
IC50 (PC-3): 2.77 µM
IC50 (Daudi): 0.857 µM
IC50 (COLO 320DM): 2.11 µM
IC50 (BXPC-3): 2.87 µM
IC50 (SW1783): 2.96 µM
IC50 (SW480): 2.15 µM
IC50 (ACHN): 3.21 µM
SMILES: Cc1cn(CCN2CCN(c3ccccc3-c3cc(C#N)cc(C(=O)NCCCN4CCCC4)c3)CC2)c2ccccc12
IC50 (A-427): 1.34 µM
IC50 [1]: 2.06 µM
IC50 (SJRH30): 1.23 µM
IC50 (ES-2): 1.32 µM
IC50 (639-V): 1.14 µM
IC50 (YAPC): 2.87 µM
IC50 (CAL-27): 2.52 µM
IC50 (DMS-114): 2.33 µM
IC50 [2]: 4.82 µM
IC50 [3]: 1.99 µM
IC50 (Capan-2): 1.57 µM
IC50 (L-428): 1.49 µM
IC50 (T98G): 5.87 µM
IC50 [4]: 1.34 µM
IC50 (LS174T): 1.47 µM
IC50 (COR-L105): 1.11 µM
IC50 (CAL-62): 2.07 µM
IC50 (G-402): 2.19 µM
IC50 [5]: 2.44 µM
IC50 (COR-L23): 2.21 µM

IC50 (NCI-H661): > 10 µM
IC50 (COLO-829): 5.73 µM
IC50 (SK-N-FI): > 10 µM
IC50 (MOLT-16): > 10 µM
IC50 (MV4-11): > 10 µM
IC50 (CCRF-CEM): > 10 µM
IC50 (PC-3): > 10 µM
IC50 (SK-N-AS): > 10 µM
IC50 (Daudi): > 10 µM
IC50 (COLO 320DM): > 10 µM
IC50 (BXPC-3): > 10 µM
IC50 (SW1783): > 10 µM
IC50 (MDA-MB-468): > 10 µM
IC50 (SK-MEL-28): > 10 µM
IC50 (NCI-H460): > 10 µM
IC50 (SW480): > 10 µM
IC50 (ACHN): > 10 µM
SMILES: O=C(NC1CN(Cc2cnn(Cc3ccccc3)c2)C1)c1cn(C2CC2)nn1
IC50 (A-427): > 10 µM
IC50 (C32): > 10 µM
IC50 [1]: > 10 µM
IC50 (C-4-II): > 10 µM
IC50 (SJRH30): > 10 µM
IC50 (ES-2): > 10 µM
IC50 (H4): > 10 µM
IC50 (639-V): > 10 µM
IC50 (MX1): > 10 µM
IC50 (Detroit 562): > 10 µM
IC50 (YAPC): > 10 µM
IC50 (CAL-27): > 10 µM
IC50 (DMS-114): > 10 µM
IC50 [2]: > 10 µM
IC50 [3]: > 10 µM
IC50 (Capan-2): > 10 µM
IC50 (L-428): 2.61 µM
IC50 (DBTRG-05MG): > 10 µM
IC50 (T98G): > 10 µM
IC50 [4]: > 10 µM
IC50 (LS174T): > 10 µM
IC50 (COR-L105): > 10 µM
IC50 (CAL-62): > 10 µM
IC50 (G-402): > 10 µM
IC50 [5]: > 10 µM
IC50 (COR-L23): > 10 µM
IC50 (SR): > 10 µM
IC50 (HLE): > 10 µM

Source: ChEMBL document CHEMBL5674880 (PLoS One, 2018)
